As usually defined, the IC50 is the midpoint of a concentration-inhibition curve. As usually defined, the EC50 is the concentration at which the effect is half-maximal.

A short description of data set [1]: Selectivity ratio of CC50 for mouse J774A1 cells to IC50 for promastigote stage of Leishmania amazonensis WHOM/BR/75/JOSEFA. To be noted: read-out: Ratio CC50/IC50. In kind it is ADME, cell-based, J774.A1.
The subject of a further data set is Leishmania amazonensis. The data set can be described thus: Antileishmanial activity against promastigote stage of Leishmania amazonensis WHOM/BR/75/JOSEFA after 72 hrs by hemocytometry. In kind it is functional, organism-based.
Data set [2] can be described thus: Selectivity ratio of CC50 for monkey LLC-MK2 cells to EC50 for trypomastigote stage of Trypanosoma cruzi Y. It counts as ADME, cell-based. To be noted: read-out: Ratio CC50/EC50.
Data set [3] has as its system Trypanosoma cruzi. The data set can be described thus: Antitrypanosomal activity against trypomastigote stage of Trypanosoma cruzi Y infected in monkey LLC-MK2 cells after 96 hrs by Pizzi-Brener method. In kind it is functional, organism-based.
For data set [4], the system named is Trypanosoma cruzi. Briefly: Antitrypanosomal activity against epimastigote stage of Trypanosoma cruzi Y after 96 hrs by hemocytometry. In kind it is functional, organism-based. An outline of the steps: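 Log-phase parasites (promastigotes 3-day, Warren's medium + 10% FBS, 25°C; epimastigotes 4-day, LIT + 10% FBS, 28°C) seeded at 1 × 10^6 cells/mL with compound (0.1-100 µM; DMSO ≤1%). Promastigotes read at 72 h, epimastigotes at 96 h, by hemocytometer counting. IC50 by nonlinear regression.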

Data set [5] is described as follows: Selectivity ratio of CC50 for monkey LLC-MK2 cells to IC50 for epimastigote stage of epimastigote stage of Trypanosoma cruzi Y.
The nature of data set [6]: Selectivity ratio of CC50 for monkey LLC-MK2 cells to IC50 for epimastigote stage of epimastigote stage of Trypanosoma cruzi Y. In kind it is ADME, cell-based. Particulars: read-out: Ratio CC50/IC50.
Data set [7] is described as follows: Selectivity ratio of CC50 to IC50 for promastigote stage of Leishmania amazonensis WHOM/BR/75/JOSEFA. More on the design: reference not given here.

On to `CS/C(=C/[N+](=O)[O-])Nc1ccc(N(C)C)cc1`, for which the selectivity ratio in data set [1] was 18.9; in data set [2] it was 6; in data set [5], 6.6; in data set [6] it was 6.6; in data set [7] it was 18.9. Also, the IC50 was 52.8 µM in the data set with Leishmania amazonensis and 31.8 µM with Trypanosoma cruzi [4]. The molecule also registered an EC50 with Trypanosoma cruzi [3] of 35 µM.
For the molecule `COc1ccc2nc(-c3ccccc3)c(S(C)(=O)=O)nc2c1`, the selectivity ratio is 4.1 in data set [1]; 5.5 in data set [2]; 9.3 in data set [5]; 9.3 in data set [6]; 4.1 in data set [7]. The IC50 was 24.7 µM with Leishmania amazonensis and 28.4 µM in the data set with Trypanosoma cruzi [4]. The same molecule yielded an EC50 in the data set with Trypanosoma cruzi [3] of 48.1 µM.
For the molecule `c1ccc(-c2nc3ccccc3nc2-c2ccc(OCCN3CCCCC3)cc2)cc1`, the selectivity ratio came out at 29.6 in data set [1]; 1.8 in data set [2]; 1.8 in data set [5]; 1.8 in data set [6]; 29.6 in data set [7]. Moreover, the IC50 with Leishmania amazonensis worked out at 1.9 µM; in the data set with Trypanosoma cruzi [4], 21.4 µM. Moreover, a half-maximal response in the data set on Trypanosoma cruzi [3] (EC50) required 20.3 µM.
Consider `COc1ccc2nc(S(C)(=O)=O)c(Cl)nc2c1`, for which the selectivity ratio in data set [1] worked out at 7.6; in data set [2], 2.4; in data set [5], 7.5; in data set [6], 7.5; in data set [7], 7.6. The IC50 was determined as 2.9 µM in the data set on Leishmania amazonensis and 3.1 µM with Trypanosoma cruzi [4]. Besides, in the data set on Trypanosoma cruzi [3], the EC50 amounted to 9.8 µM.
For `COc1ccc2nc(NC3CCCCC3)c(SC)nc2c1`, the selectivity ratio in data set [1] was 1.2; in data set [5] it was 8.5; in data set [6], 8.5; in data set [7] it was 1.2. The IC50 with Leishmania amazonensis was 29.8 µM; in the data set with Trypanosoma cruzi [4] it was 30.5 µM. Further, the EC50 with Trypanosoma cruzi [3] was above 50 µM.
As for `CCCCNc1nc2cc(OC)ccc2nc1SC`, the selectivity ratio was 3.5 in data set [1], 1.1 in data set [5], 1.1 in data set [6] and 3.5 in data set [7]. The IC50 in the data set with Leishmania amazonensis is 30.2 µM; with Trypanosoma cruzi [4], 69.2 µM. Further, the EC50 in the data set on Trypanosoma cruzi [3] is above 50 µM.
In the case of `COc1ccc2nc(SC)c(NCC(C)C)nc2c1`, the selectivity ratio in data set [1] stood at 4.7; in data set [5] it was 0.7; in data set [6] it was 0.7; in data set [7], 4.7. Also, the results for the IC50 in the data set on Leishmania amazonensis and with Trypanosoma cruzi [4] were 26.9 µM and 95.7 µM, respectively. This molecule yielded an EC50 with Trypanosoma cruzi [3] above 50 µM.
On to `COc1ccc2nc(SC)c(NCCC(C)C)nc2c1`, for which the selectivity ratio in data set [1] was 3.3; in data set [5] it was 0.7; in data set [6], 0.7; in data set [7], 3.3. In addition, the IC50 with Leishmania amazonensis was 27.1 µM; in the data set on Trypanosoma cruzi [4], 79.6 µM. Also, the EC50 in the data set with Trypanosoma cruzi [3] was above 50 µM.
Take `CCCCNc1nc2cc(Br)ccc2nc1SC`: the selectivity ratio in data set [1] worked out at 5.1; in data set [5] it was 0.9; in data set [6] it was 0.9; in data set [7], 5.1. Moreover, the IC50 turned out to be 25.2 µM in the data set with Leishmania amazonensis and 41.8 µM in the data set on Trypanosoma cruzi [4]. In the data set with Trypanosoma cruzi [3], this molecule gave a concentration giving a half-maximal response (EC50) above 50 µM.
Consider `COc1ccc2nc(NCC(C)C)c(SC)nc2c1`, for which the selectivity ratio in data set [1] amounted to 6.7; in data set [5], 1; in data set [6], 1; in data set [7] it was 6.7. The values for the IC50 in the data set on Leishmania amazonensis and in the data set on Trypanosoma cruzi [4] were 27.6 µM and 69.9 µM, respectively. This molecule also gave an EC50 with Trypanosoma cruzi [3] above 50 µM.
In the case of `CCCCNc1nc2cc(Cl)ccc2nc1SC`, the selectivity ratio in data set [1] was found to be 4.6; in data set [5] it was 1; in data set [6] it was 1; in data set [7], 4.6. Further, the IC50 was found to be 24.4 µM in the data set with Leishmania amazonensis and 63.6 µM with Trypanosoma cruzi [4]. Besides, the EC50 in the data set with Trypanosoma cruzi [3] was above 50 µM.
`COc1ccc2nc(N(C)C)c(S(C)(=O)=O)nc2c1`: the selectivity ratio in data set [1] is 4.5; in data set [5], 6.8; in data set [6] it was 6.8; in data set [7], 4.5. Also, the IC50 in the data set with Leishmania amazonensis came out at 35.9 µM; in the data set with Trypanosoma cruzi [4], 25.2 µM. The EC50 in the data set on Trypanosoma cruzi [3] was above 50 µM.
Consider `CCCCNc1nc2ccccc2nc1S(C)(=O)=O`, for which the selectivity ratio in data set [1] is 11.4; in data set [2] it was 1.5; in data set [5], 5.5; in data set [6] it was 5.5; in data set [7] it was 11.4. The figures for the IC50 in the data set with Leishmania amazonensis and in the data set on Trypanosoma cruzi [4] were 2.9 µM and 4.4 µM, respectively. The molecule also registered an EC50 with Trypanosoma cruzi [3] of 15.7 µM.
In the case of `CS(=O)(=O)c1nc2ccccc2nc1NCCO`, the selectivity ratio in data set [1] was determined as 13; in data set [2], 0.8; in data set [5] it was 4.4; in data set [6], 4.4; in data set [7] it was 13. Also, the IC50 stood at 2.9 µM with Leishmania amazonensis and 4.2 µM in the data set with Trypanosoma cruzi [4]. The molecule also gave an EC50 with Trypanosoma cruzi [3] of 22.6 µM.
Regarding `CCCCNc1nc2cc(OC)ccc2nc1S(C)(=O)=O`, the selectivity ratio stood at 5.5 in data set [1]; 2.1 in data set [2]; 1.6 in data set [5]; 1.6 in data set [6]; 5.5 in data set [7]. The IC50 with Leishmania amazonensis was 32.2 µM; in the data set with Trypanosoma cruzi [4], 55.3 µM. For the same molecule, the EC50 with Trypanosoma cruzi [3] amounted to 41.2 µM.
For the molecule `COc1ccc2nc(S(C)(=O)=O)c(NCCO)nc2c1`, the selectivity ratio turned out to be 3.7 in data set [1], 2.6 in data set [5], 2.6 in data set [6] and 3.7 in data set [7]. Also, the IC50 with Leishmania amazonensis is 69.2 µM; with Trypanosoma cruzi [4], 90.9 µM. In the data set on Trypanosoma cruzi [3], this molecule displayed an EC50 above 50 µM.
As for `COc1ccc2nc(S(C)(=O)=O)c(NC3CCCCC3)nc2c1`, the selectivity ratio in data set [1] stood at 6.5; in data set [2] it was 3.3; in data set [5] it was 2.7; in data set [6], 2.7; in data set [7], 6.5. Besides, the figures for the IC50 with Leishmania amazonensis and with Trypanosoma cruzi [4] were 14.7 µM and 29.1 µM, respectively. The molecule also registered an EC50 in the data set on Trypanosoma cruzi [3] of 23.6 µM.
On to `COc1ccc2nc(S(C)(=O)=O)c(NCC(C)C)nc2c1`, for which the selectivity ratio in data set [1] was 3.6; in data set [2] it was 3.3; in data set [5] it was 1.5; in data set [6], 1.5; in data set [7], 3.6. In addition, the figures for the IC50 in the data set on Leishmania amazonensis and in the data set on Trypanosoma cruzi [4] were 27.8 µM and 55.4 µM, respectively. In addition, the EC50 in the data set with Trypanosoma cruzi [3] amounted to 24.8 µM.
`COc1ccc2nc(S(C)(=O)=O)c(NCCC(C)C)nc2c1`: the values for the selectivity ratio in data set [1], in data set [2] and in data set [6] were 5, 4.2 and 2.6, respectively. The IC50 was found to be 21.2 µM with Leishmania amazonensis and 38 µM with Trypanosoma cruzi [4]. Moreover, the EC50 in the data set on Trypanosoma cruzi [3] came to 22.9 µM.
As to `CCCCNc1nc2cc(Cl)ccc2nc1S(C)(=O)=O`, the selectivity ratio in data set [1] was 50.6; in data set [2], 23.8; in data set [5], 93.4; in data set [6], 93.4; in data set [7], 50.6. Also, the IC50 in the data set on Leishmania amazonensis is 1.4 µM; with Trypanosoma cruzi [4], 2.3 µM. Also, the response in the data set on Trypanosoma cruzi [3] was half-maximal at 9 µM (EC50).
As to `COc1ccc2nc(-c3ccccc3)c(NCCN3CCCCC3)nc2c1`, the selectivity ratio in data set [1] is 0.9; in data set [5] it was 3.8; in data set [6] it was 3.8; in data set [7] it was 0.9. Besides, the values for the IC50 with Leishmania amazonensis and with Trypanosoma cruzi [4] were 50.3 µM and 47.6 µM, respectively. This molecule also came in with an EC50 with Trypanosoma cruzi [3] above 50 µM.
Turning to `CCCCNc1nc2cc(OC)ccc2nc1Cl`, the selectivity ratio in data set [1] came out at 4.4; in data set [5], 7.9; in data set [6], 7.9; in data set [7], 4.4. For the same molecule, the IC50 in the data set on Leishmania amazonensis was found to be 36.2 µM; in the data set on Trypanosoma cruzi [4], 49.5 µM. In the data set with Trypanosoma cruzi [3], the 50% effective concentration (EC50) is above 50 µM.
`CCCCNc1nc2ccc(OC)cc2nc1NCCCC`: the selectivity ratio turned out to be 4.3 in data set [1], 3.2 in data set [5], 3.2 in data set [6] and 4.3 in data set [7]. The IC50 in the data set on Leishmania amazonensis was determined as 20.9 µM; in the data set with Trypanosoma cruzi [4], 29.4 µM. The molecule also showed an EC50 with Trypanosoma cruzi [3] above 50 µM.
For `CCCCNc1nc2ccc(OC)cc2nc1NCc1ccccc1`, the selectivity ratio in data set [1] came out at 3.6; in data set [5], 0.6; in data set [6], 0.6; in data set [7], 3.6. Also, the IC50 in the data set with Leishmania amazonensis was found to be 13.6 µM; in the data set with Trypanosoma cruzi [4] it was 38.4 µM. Further, the concentration giving a half-maximal response (EC50) with Trypanosoma cruzi [3] was above 50 µM.
In the case of `COc1ccc2nc(Nc3ccccc3)c(Nc3ccccc3)nc2c1`, the selectivity ratio worked out at 4.4 in data set [1]; 1.2 in data set [2]; 1 in data set [5]; 1 in data set [6]; 4.4 in data set [7]. The IC50 in the data set with Leishmania amazonensis was 6.5 µM; with Trypanosoma cruzi [4] it was 45.6 µM. In the data set on Trypanosoma cruzi [3], this molecule displayed an EC50 of 37.9 µM.
